The values that follow come from article PMC6936494 (Proceedings of the National Academy of Sciences of the …, 2019).

In test [1] the target is T1, N-terminal domain of LiaX (Enterococcus faecalis, UniProt Q834B6).
T1 sequence (Q834B6 1-275): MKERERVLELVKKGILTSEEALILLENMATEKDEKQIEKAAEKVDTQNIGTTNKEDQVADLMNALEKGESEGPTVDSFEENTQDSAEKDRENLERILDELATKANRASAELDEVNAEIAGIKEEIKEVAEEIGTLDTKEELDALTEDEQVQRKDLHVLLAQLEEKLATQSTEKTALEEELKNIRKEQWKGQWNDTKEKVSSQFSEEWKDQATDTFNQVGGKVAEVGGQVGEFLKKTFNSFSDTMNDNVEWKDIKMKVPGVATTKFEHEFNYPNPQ
Briefly: Microscale thermophoresis with His-tag specific dye, N-terminal domain of LiaX. The format is binding, Enterococcus faecalis S613. A general note: MST reads how a fluorescent partner responds to local heating, with and without ligand.

A further test relates to OG1RF and S613. The note with it: including against E. faecalis; ref [23], [24]; cited from earlier work.
In another test the target is T2, full length LiaX (Enterococcus faecalis, UniProt Q834B6).
T2 sequence (Q834B6 1-533): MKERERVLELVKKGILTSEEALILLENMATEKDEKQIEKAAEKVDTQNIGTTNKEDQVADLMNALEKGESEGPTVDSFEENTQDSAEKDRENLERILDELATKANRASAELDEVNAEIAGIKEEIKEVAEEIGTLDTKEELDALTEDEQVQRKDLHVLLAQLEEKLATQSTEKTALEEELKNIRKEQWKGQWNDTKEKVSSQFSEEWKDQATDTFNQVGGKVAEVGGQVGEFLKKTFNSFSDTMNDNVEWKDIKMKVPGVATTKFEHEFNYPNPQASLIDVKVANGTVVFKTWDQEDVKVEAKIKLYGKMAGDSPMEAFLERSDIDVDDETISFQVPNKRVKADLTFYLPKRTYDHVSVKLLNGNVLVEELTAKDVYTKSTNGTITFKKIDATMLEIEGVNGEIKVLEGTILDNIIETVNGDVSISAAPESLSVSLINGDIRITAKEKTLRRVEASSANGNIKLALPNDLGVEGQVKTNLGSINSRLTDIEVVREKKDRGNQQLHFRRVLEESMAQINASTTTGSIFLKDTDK
Briefly: LL-37 binding by microscale thermophoresis, amine reactive dye, full length LiaX. More on the design: species or system Enterococcus faecalis S613. In outline: (§1)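 Recombinant LiaX (full length or N-terminal domain, His/SUMO-tagged) was expressed in E. coli BL-21 and nickel-column purified, then labeled with NT-647. Microscale thermophoresis ran at 25% LED power in 0.1 M phosphate buffer pH 7.4, 0.0027 M KCl, 0.137 M NaCl and 1 mM TCEP, with or without 5% DMSO. Fluorescence changes were recorded across increasing LL-37 variant concentrations to derive Kd.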

The target in the next test is T3, N-terminal LiaX (Enterococcus faecalis, UniProt Q834B6).
T3 sequence (Q834B6 1-277): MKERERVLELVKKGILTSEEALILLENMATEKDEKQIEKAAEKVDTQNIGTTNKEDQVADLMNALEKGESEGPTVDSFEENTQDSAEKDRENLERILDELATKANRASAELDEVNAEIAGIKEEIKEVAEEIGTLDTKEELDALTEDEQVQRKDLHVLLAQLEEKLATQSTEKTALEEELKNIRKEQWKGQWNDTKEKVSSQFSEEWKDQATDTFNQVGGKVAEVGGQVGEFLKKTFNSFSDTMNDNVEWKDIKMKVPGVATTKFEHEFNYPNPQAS
The experiment in a line: LL-37 binding by microscale thermophoresis, amine reactive dye, N-terminal LiaX. More on the design: species or system Enterococcus faecalis S613. In outline: as §1

The target of test [2] is N-terminal domain of LiaX (Enterococcus faecalis). The experiment in a line: MST.
The target is the same in test [3]. The experiment in a line: MST. This is another data set of the same source.
In test [4] the test system is DAP-S E. faecalis strains. The format is cell-based, Enterococcus faecalis.
Test [5] has as its system Staphylococcus aureus ATCC29213. The experiment in a line: DAP MIC by broth microdilution with exogenous LiaX or N-terminal LiaX, S. aureus. The format is cell-based. The note with it: 50 nM exogenous protein. (In general: In broth dilution the organism is exposed to a series of concentrations in liquid medium.)
Another test relates to E. faecalis strains. The experiment in a line: LL-37 killing assay. It is filed as cell-based, Enterococcus faecalis. The note with it: OG1RFΔliaR; 50 µg/ml LL-37, 2 h.
The next test deals with liaFSR and liaXYZ. The experiment in a line: qRT-PCR for liaFSR and liaXYZ expression. It is filed as cell-based, Enterococcus faecalis. As to conditions: OG1RF. Background: Quantitative PCR measures a nucleic acid by following its amplification.
Test [6] relates to E. faecalis. Briefly: C. elegans infection assay with exogenous N-terminal LiaX. The format is in vivo, Enterococcus faecalis; host Caenorhabditis elegans. In outline:
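Recombinant N-terminal LiaX domain (His/SUMO-tagged) was expressed in E. coli BL-21 and nickel-column purified. Synchronized young adult worms (60–90) were infected with E. faecalis on BHI agar plus gentamicin (10 µg/mL). They were then moved to a liquid killing format (20% BHI broth, 80% M9W buffer) containing N-terminal LiaX at 0.1 to 500 nM, held at 25 °C, and deaths scored daily. Results come from 3 independent experiments, with Kaplan–Meier log-rank or 1-way ANOVA analysis.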

Test [7] has as its system E. faecalis. Briefly: Growth kinetics with LiaX. The format is cell-based, Enterococcus faecalis. The note with it: functional concentrations; 100 nM in BHI, OD600, 24 h.

“Also recorded” adds a separate entry of the source. Read-outs that look alike come from different tables or passages of the source.

Turning to “SSLLEKGLDGAKKAVGGLGKLGKDAVEDLESVGKGAVHDVKDVLDSVL [DCD-1L]”, the “binding affinity to N-terminal domain of LiaX” value in test [1] (His-tag specific dye, DCD-1L tested up to 1,000 µM) is on record as “no detectable binding affinity”. For the same molecule, in the test with OG1RF and S613, the “antimicrobial activity” value is listed as “broad-spectrum antimicrobial activity, including against E. faecalis”.

On to `CC[C@H](C)[C@H](NC(=O)[C@H](CCCCN)NC(=O)[C@H](CCC(=O)O)NC(=O)[C@H](CCCCN)NC(=O)[C@H](CO)NC(=O)[C@H](CCCCN)NC(=O)[C@H](CCCNC(=N)N)NC(=O)[C@H](Cc1ccccc1)NC(=O)[C@H](Cc1ccccc1)NC(=O)[C@H](CC(=O)O)NC(=O)CNC(=O)[C@H](CC(C)C)NC(=O)[C@@H](N)CC(C)C)C(=O)NCC(=O)N[C@@H](CCCCN)C(=O)N[C@@H](CCC(=O)O)C(=O)N[C@@H](Cc1ccccc1)C(=O)N[C@@H](CCCCN)C(=O)N[C@@H](CCCNC(=N)N)C(=O)N[C@H](C(=O)N[C@H](C(=O)N[C@@H](CCC(N)=O)C(=O)N[C@@H](CCCNC(=N)N)C(=O)N[C@H](C(=O)N[C@@H](CCCCN)C(=O)N[C@@H](CC(=O)O)C(=O)N[C@@H](Cc1ccccc1)C(=O)N[C@@H](CC(C)C)C(=O)N[C@@H](CCCNC(=N)N)C(=O)N[C@@H](CC(N)=O)C(=O)N[C@@H](CC(C)C)C(=O)N[C@H](C(=O)N1CCC[C@H]1C(=O)N[C@@H](CCCNC(=N)N)C(=O)N[C@H](C(=O)N[C@@H](CCC(=O)O)C(=O)N[C@@H](CO)C(=O)O)[C@@H](C)O)C(C)C)[C@@H](C)CC)C(C)C)[C@@H](C)CC` [LL-37], for which the dissociation constant Kd (in general, a measure of binding affinity in units of concentration) at full length LiaX worked out at 8.26 ± 0.28 µM; at N-terminal LiaX it was 10.6 ± 0.43 µM; in [1], 5.27 ± 1.14 µM.

Regarding human cathelicidin LL-37 (peptide), the dissociation constant (Kd) in [2] amounted to 5.27 µM; in test [3], 10.6 µM.

B1: N-terminal LiaX: purified N-terminal LiaX (residues 1-277; His-tagged variant residues 1-275) (protein)
chain: MKERERVLELVKKGILTSEEALILLENMATEKDEKQIEKAAEKVDTQNIGTTNKEDQVADLMNALEKGESEGPTVDSFEENTQDSAEKDRENLERILDELATKANRASAELDEVNAEIAGIKEEIKEVAEEIGTLDTKEELDALTEDEQVQRKDLHVLLAQLEEKLATQSTEKTALEEELKNIRKEQWKGQWNDTKEKVSSQFSEEWKDQATDTFNQVGGKVAEVGGQVGEFLKKTFNSFSDTMNDNVEWKDIKMKVPGVATTKFEHEFNYPNPQ
modifications: labeled with a RED-tris-NTA his-tag specific dye (NanoTemper); left off: His6, C-terminal, kept
For B1, the “increase in DAP MIC” value was “over 8 fold” in [4] (OG1RF, 50 nM exogenous protein) and “over 8 fold” in [4] (S613, 50 nM exogenous protein). For the same molecule, the “protection against DAP” value in test [4] (OG1RF, 1 to 100 nM N-terminal LiaX, up to 200 nM full-length LiaX) was “high level of protection to OG1RF in a concentration-dependent manner”; in test [4] (OG1RFΔliaR, 50 nM exogenous protein), “did not protect OG1RFΔliaR against DAP”. Also, the “change in DAP MIC” value in [5] is given as “did not change under any condition”. For the same molecule, the “protection from LL-37 killing” value in the test on E. faecalis strains was “did not protect OG1RFΔliaR from LL-37–mediated killing”. The “transcription of liaFSR and liaXYZ” value in the test on liaFSR and liaXYZ (50 nM protein without DAP, vs untreated) was “no effect on the levels of transcription”; in the test with liaFSR and liaXYZ (protein plus subinhibitory DAP, listed as N terminus of LiaX) it was “maximal activation of the LiaFSR cell envelope stress response; also recorded: highly up-regulated”. Also, in the test on liaFSR and liaXYZ (N terminus of LiaX plus DAP), the “LiaFSR activation relative to DAP alone or DAP with full-length LiaX” value is “significantly higher and more pronounced”. Further, the “virulence in C. elegans” value in the test with E. faecalis [6] (OG1RF and S613, 100 nM purified N-terminal LiaX (Fig. 6), listed as N terminus of LiaX) is “more virulent; also recorded: increased virulence”; in the test with E. faecalis [6] (OG1RFΔliaR and TMΔliaR, exogenous N terminus of LiaX), “did not, however, alter the virulence”. Also, the “virulence in C. elegans, dose dependence” value in the test on E. faecalis [6] (OG1RF or S613, 5-100 nM N-terminus LiaX) is on record as “dose-dependent manner”. Besides, the “effect on growth of E. faecalis” value with E. faecalis [7] is “no impact on the growth”.
